A selection: hits, their analogues and other compounds. The true share with any hit is near 1.9%.
APJ ag = agonists of human APJ apelin receptor; P35414; CHO-K1 APJ PathHunter beta-arrestin, luminescence; 0% DMSO wells, 100% apelin; activation, % at 20 µM; hit rate 0.11% among 330,000; AID 2520;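 active = activation more than six SD over the plate average, tested at 20 µM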;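 also: 0% = DMSO alone and 100% = apelin-13 at 10 nM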
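Test system – PathHunter CHO-K1 APJ (AGTRL-1) beta-arrestin reporter cells · Input – 1000 cells/well · Compound – single test compound dose, 20 µM final, 1% DMSO · Times – compound stimulation 90 min at 25 °C, detection 60 min · Technique – beta-gal luminescence · Read-out basis – APJ–arrestin association signal · Control set – negative DMSO alone, positive Apelin-13 at 10 nM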
H9c2 TAG inh = triacylglycerol accumulation inhibition. H9c2 cells, Nile Red lipid (TAG) fluorescence; cells loaded with 200 µM oleic acid. inhibition, % at 12.5 µM. hit rate 0.66% among 230,000;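 active = pattern-corrected inhibition of lipid staining of at least 50% with the nuclear-stain viability signal not falling by more than 50%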;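 also: 0% = DMSO wells and 100% = triacsin C control wells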
CCR6 antag = CCR6 (human) receptor antagonism. inhibition, % at 20 µM. hit rate 0.49% among 340,000. P51684. CHO-K1 CCR6 PathHunter beta-arrestin, luminescence, CCL20-stimulated. AID 493098;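 active = compounds whose inhibition of the agonist-driven luminescence signal at 20 µM reaches about 50%, limit read from the data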;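 also: cells stimulated with CCL20 at 14 nM final; plate controls were DMSO with CCL20 for no effect and DMSO without agonist for full effect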
Target sequence (P51684 whole entry, looked up): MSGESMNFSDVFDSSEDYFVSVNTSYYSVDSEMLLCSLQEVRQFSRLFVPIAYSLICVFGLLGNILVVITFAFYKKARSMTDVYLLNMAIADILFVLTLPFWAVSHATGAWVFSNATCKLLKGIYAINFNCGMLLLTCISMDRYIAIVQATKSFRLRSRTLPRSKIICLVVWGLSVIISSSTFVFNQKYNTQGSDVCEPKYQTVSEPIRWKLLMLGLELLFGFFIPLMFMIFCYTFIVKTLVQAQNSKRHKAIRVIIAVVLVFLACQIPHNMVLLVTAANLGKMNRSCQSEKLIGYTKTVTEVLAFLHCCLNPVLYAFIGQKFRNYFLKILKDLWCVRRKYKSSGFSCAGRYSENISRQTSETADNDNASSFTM
EBI2 antag = antagonists of human EBI2 receptor | hit rate 0.81% among 360,000 | P32249 | EBI2 beta-arrestin recruitment, luminescence, 7a,25-OHC stimulated | inhibition, % at 5 µM; in the data active = inhibition above about 38%;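 also: enzyme fragment complementation signal reports receptor beta-arrestin coupling in cells; 0% = agonist plus DMSO wells and 100% = wells without agonist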
Target sequence (P32249 whole entry, looked up, the tested form may be a part): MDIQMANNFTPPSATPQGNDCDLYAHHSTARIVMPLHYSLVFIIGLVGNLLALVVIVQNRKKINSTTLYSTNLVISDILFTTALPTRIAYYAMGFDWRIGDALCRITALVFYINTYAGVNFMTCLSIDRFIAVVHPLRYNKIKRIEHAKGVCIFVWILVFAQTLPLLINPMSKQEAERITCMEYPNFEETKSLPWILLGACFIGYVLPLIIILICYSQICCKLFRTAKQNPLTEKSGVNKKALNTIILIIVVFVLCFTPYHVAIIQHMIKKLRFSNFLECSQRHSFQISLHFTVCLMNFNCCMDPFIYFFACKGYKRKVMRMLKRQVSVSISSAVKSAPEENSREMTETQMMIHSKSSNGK
APJ antagonist = APJ receptor antagonism | P35414 | CHO-K1 APJ beta-arrestin complementation, luminescence | inhibition, % at 20 µM | hit rate 0.32% among 330,000 | AID 2521;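 active = inhibition above about 40% at 20 µM, limit read from the data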;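 also: cells challenged with 10 nM apelin-13 agonist together with compound; plate controls were apelin-13 plus DMSO wells for no effect and DMSO wells lacking apelin-13 for full effect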
CXCR6 block = inhibitors of human CXCR6 receptor | O00574 | CHO-K1 PathHunter CXCR6 beta-arrestin, luminescence | inhibition, % at 20 µM | hit rate 0.36% among 360,000; in the data active = inhibition above about 34%, passing the limit was not always enough;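 also: antagonist mode with CXCL16 agonist at 10 nM final; 0% = 10 nM CXCL16 with DMSO and 100% = unstimulated wells without agonist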
Active calls of the source: *; / = no result shown.

SMILES	APJ ag	H9c2 TAG inh	CCR6 antag	EBI2 antag	APJ antagonist	CXCR6 block
CC(C)(C)C(=O)NC(=S)NNC(=O)c1sc2ccccc2c1Cl	1.0	/	73.5*	-12.4	39.5	62.1*
CC(Oc1ccccc1)C(=O)N1CCC2(CC1)Oc1ccc(F)cc1C(=O)C21CC(c2ccccc2)=NO1 (centres undefined)	-3.8	3.7	11.1	49.9*	28.5	9.6
CCCOc1ccc(/C=C/C(=O)N2CCN(C(=O)c3ccco3)CC2)cc1OC	/	10.4	/	32.8	/	-6.8
CN(C)CCC(=O)N1C/C(=C/c2ccccc2)C(=O)/C(=C\c2ccccc2)C1	/	43.9	78.5*	38.7	/	66.4*
CCCN1C(=O)/C(=C2/C=Cc3ccccc3N2CC)SC1=S	-4.6	40.4	41.0	2.1	42.2*	28.5
CCOc1ccc(CCN2C(=O)C(=O)N([C@@H](Cc3ccccc3)CN3CCC[C@H]3CN3C(=O)C(=O)NC[C@@H]3Cc3ccccc3)C[C@@H]2Cc2ccc(O)cc2)cc1	/	/	/	-7.0	/	3.3
CC(C)N1C(=O)C(Cc2nc3ccccc3c(=O)n2-c2ccccc2)c2ccccc21 (centres undefined)	-3.1	/	21.0	11.8	19.0	3.8
O=C1C(Br)=C(c2ccccc2)C(c2ccccc2)=C1c1ccccc1	/	110.3	68.3*	49.1*	/	20.8
CCO[C@@H]1OC(C(N)=O)=C[C@H](C2CC2)[C@H]1CCCO	-3.4	6.5	-0.2	-1.1	2.3	-5.1
C[C@H]1CN([C@@H](C)CO)C(=O)c2cccc(NC(=O)Nc3ccc(C(F)(F)F)cc3)c2O[C@@H]1CN(C)Cc1ccc(Cl)c(Cl)c1	-1.1	55.9*	-13.3	9.6	-23.5	-3.6
COc1cc(C=C2C(=O)c3ccccc3C2=O)cc(OC)c1	-0.7	10.0	17.6	-1.3	2.8	3.5
CC(C)CC1Nc2ncnc(N3CCN(c4ccccc4)CC3)c2N(Cc2ccccc2)C1=O (centres undefined)	1.2	30.0	10.1	1.1	-4.6	15.5
CCC(C)[C@H]1CNC(=O)C(=O)N1CCc1cccc2ccccc12 (some centres undefined)	/	/	/	11.4	/	1.3
CC(C)(C)N1CC(C(=O)Nc2ccc(C(N)=O)cc2)CC1=O (centres undefined)	/	-6.9	/	1.4	/	-6.2
Cc1ccn2c(Nc3ccccc3)c(-c3ccccn3)nc2c1	-7.0	38.9	26.0	-5.5	49.1*	28.8
Cc1[nH]n(-c2ccccc2)c(=O)c1/C=N/N1C(=O)c2cccc3cccc(c23)C1=O	-4.7	5.0	73.5*	1.8	18.1	52.5*
CN(C)CC1CCC/C(=C\c2ccc(OC(=O)c3ccc(Cl)cc3)cc2)C1=O (centres undefined)	/	25.2	59.5*	9.7	/	12.1
O=[N+]([O-])c1cc(Cl)cc(/C=N/NC(=S)Nc2ccc(S(=O)(=O)N3CCOCC3)cc2)c1O	-6.8	-5.0	59.9*	10.4	32.9	34.8
CC1=CN2C(=N)/C(=C/c3ccc(C)o3)C(=O)N=C2S1	-6.0	1.0	29.0	-12.4	19.1	13.0
Cc1noc(C)c1NC(=O)Nc1cccc2c1O[C@H](CN(C)S(C)(=O)=O)[C@@H](C)CN([C@H](C)CO)C2=O	-2.0	-21.0	-2.3	-7.0	4.3	5.1
Cc1cc(Cl)cc2sc(=S)[nH]c12	/	10.8	0.9	4.1	/	-0.6
CCC(=O)c1ccc(N2CCN(C(=O)c3ccc(Br)cc3)CC2)c(F)c1	-0.1	/	5.2	56.7*	-15.0	0.1
Cc1cc(C)c(Nc2cc(S(=O)(=O)O)c(N)c3c2C(=O)c2ccccc2C3=O)c(C)c1	/	/	54.4*	16.7	/	39.2*
COc1ccc(C(=O)c2sc3nc(C)cc(-c4cccs4)c3c2N)cc1OC	/	/	11.6	55.2*	/	-5.4
Cc1cc(Cl)c2oc(C(=O)N3CCOCC3)c(C)c2c1	/	6.0	/	-3.4	/	9.5
SMILES	APJ ag	H9c2 TAG inh	CCR6 antag	EBI2 antag	APJ antagonist	CXCR6 block
Cc1cc2oc(=O)cc(Cn3ncc(Cl)c(Cl)c3=O)c2cc1Cl	-1.2	66.4	20.4	50.2*	24.1	31.3
N#CC(=C1C=CC(=NO)C(Cl)=C1)c1ccc(Cl)cc1	/	8.4	67.0*	-19.8	/	32.9
CC1=C(C(=O)OC2CCCC2)C(c2ccc(C)o2)C2=C(CC(c3cccs3)CC2=O)N1 (centres undefined)	-3.2	/	58.4*	32.1	4.3	26.0
CCOC(=O)c1ccc(NC(=O)Cn2ncc(Cl)c(Cl)c2=O)cc1	-1.4	54.6*	35.3	31.4	17.8	21.8
O=C(Nc1ccc(S(=O)(=O)N2CCOCC2)cc1)C1CCN(S(=O)(=O)c2ccccc2)CC1	8.1	-3.9	-0.4	-16.6	8.0	5.1
S=C1N(c2ccccc2)CN(CCN2CCOCC2)CN1c1ccccc1	-5.1	-7.8	17.2	-10.5	10.3	0.8
Cc1[nH][nH]c(=O)c1C(c1c(C)[nH][nH]c1=O)c1cn(Cc2ccc(F)cc2)c2ccccc12	/	/	79.3*	20.4	/	61.5*
COC(=O)c1ccc(CSc2nc3sc4c(c3c(=O)n2C)CCCC4)o1	1.8	/	14.4	-1.1	-11.4	4.1
Cc1ccc(-c2cc3nc(-c4ccccc4)cc(N)n3n2)cc1	-1.4	-6.0	-8.7	1.6	2.4	2.4
N#Cc1ccc(OCC(=O)N2CCN(c3ccc(C(F)(F)F)cn3)CC2)cc1	0.6	0.6	-7.5	58.6*	-5.0	-14.4
Cc1cc(C)cc(C(=O)NCC(=O)N2CCN(C(c3ccccc3)c3ccccc3)CC2)c1	-2.4	/	1.6	-5.2	-3.5	9.3
Cc1cc(C)c2[nH]c(O)c(N=NC(=S)NCC3CCCO3)c2c1 (centres undefined)	1.7	/	21.7	6.9	23.4	17.9
Cc1ccc2cccc(OC(=O)c3ccc4c(c3)OCCO4)c2n1	-4.1	-19.8	52.2*	-13.0	26.2	35.0
Nc1[nH]n2c(=O)cc(-c3ccccc3)nc2c1N=Nc1ccccc1	-5.1	6.0	51.0*	7.0	37.2	26.2
O=C1CC(c2ccccc2)CC2=C1C1(CCCC1)N=C(Nc1nc3ccccc3o1)N2 (centres undefined)	/	29.4	/	21.2	/	10.2
CN(C)C(=O)CCc1ccc2c3c([nH]c2c1)[C@]1(C)[C@@H](C(=O)N2CCOCC2)C[C@H](CC(=O)NCCCn2ccnc2)C(=O)N1CC3	/	5.4	14.6	-0.9	/	-5.7
CCC(c1nnnn1-c1ccc2c(c1)OCCO2)N1CCN(c2ccc(C(F)(F)F)cc2[N+](=O)[O-])CC1 (centres undefined)	/	/	/	7.3	/	-3.7
Cc1ccc(N=Nc2c(C)[nH]n(C(N)=S)c2=O)cc1	-0.5	1.8	25.9	16.4	6.0	20.6
Cc1csc(N/N=C/c2ccccn2)n1	-1.0	16.6	60.3*	0.0	12.4	22.8
COc1ccc(C(=O)NCC(C)(C)N2CCOCC2)cc1S(=O)(=O)N1CCCC1	-4.1	7.6	-10.3	-5.5	23.1	11.9
CCC(=O)Nc1ccc(C(=O)Cn2ncc(Cl)c(Cl)c2=O)cc1	-5.5	61.3*	1.5	15.9	-33.4	4.3
O=C(NN=Cc1cc([N+](=O)[O-])ccc1O)c1cccc2ccccc12	/	-4.4	49.2	8.8	/	14.8
CCN(CC)c1ccc(Nc2nc(N3CCOCC3)c3ccccc3n2)cc1	5.7	/	-1.4	44.8*	-23.6	0.6
CC1CCN(Cc2c(C(=O)N/N=C/c3cc(Cl)ccc3O)nnn2-c2nonc2N)CC1	0.5	/	50.5*	-15.1	8.4	4.8
COc1ccc(NC(=O)CSc2nnc(-c3cccs3)n2N)cc1S(N)(=O)=O	3.1	-1.7	3.8	-13.0	-2.2	5.5

Screening data deposited in PubChem by Sanford-Burnham Center for Chemical Genomics.
